# Measurements pooled from the literature.
# Each line is one published result; the experiments were not run side by side.
# Target: Ephrin type-A receptor 1 (EPHA1, Homo sapiens, UniProt P21709)
# Sequence (P21709 1-976, as in one of the studies): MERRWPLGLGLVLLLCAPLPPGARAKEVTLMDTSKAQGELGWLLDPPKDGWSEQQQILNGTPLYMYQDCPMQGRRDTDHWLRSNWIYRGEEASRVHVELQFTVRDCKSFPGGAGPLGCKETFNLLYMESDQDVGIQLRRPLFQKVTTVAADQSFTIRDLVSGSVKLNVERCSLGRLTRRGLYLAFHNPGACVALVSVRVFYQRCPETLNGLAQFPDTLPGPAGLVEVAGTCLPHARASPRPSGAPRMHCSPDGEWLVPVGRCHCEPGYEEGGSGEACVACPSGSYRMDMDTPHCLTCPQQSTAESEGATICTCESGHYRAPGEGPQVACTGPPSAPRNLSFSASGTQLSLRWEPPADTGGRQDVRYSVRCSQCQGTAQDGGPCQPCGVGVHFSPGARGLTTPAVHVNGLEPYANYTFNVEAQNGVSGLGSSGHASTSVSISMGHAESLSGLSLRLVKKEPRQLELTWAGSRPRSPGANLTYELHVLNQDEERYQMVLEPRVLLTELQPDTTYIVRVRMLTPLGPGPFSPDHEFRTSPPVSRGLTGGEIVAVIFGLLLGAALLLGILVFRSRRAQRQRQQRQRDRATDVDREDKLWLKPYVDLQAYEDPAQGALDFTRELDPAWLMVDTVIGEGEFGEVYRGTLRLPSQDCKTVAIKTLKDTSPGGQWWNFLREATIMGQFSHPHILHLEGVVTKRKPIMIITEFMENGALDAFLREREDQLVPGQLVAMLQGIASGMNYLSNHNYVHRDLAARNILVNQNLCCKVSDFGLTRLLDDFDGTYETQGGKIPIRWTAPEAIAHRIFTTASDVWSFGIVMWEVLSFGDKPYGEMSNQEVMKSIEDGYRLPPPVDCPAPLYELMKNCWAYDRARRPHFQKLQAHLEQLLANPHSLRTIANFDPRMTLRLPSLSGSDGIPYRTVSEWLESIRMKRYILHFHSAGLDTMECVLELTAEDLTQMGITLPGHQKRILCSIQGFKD
Structure (SMILES),assay,conditions,measurement,value
O=C(O)[C@@H]1[C@@H](Cn2nnc3ccccc3c2=O)CC[C@H]1C(=O)c1ccc(OCCC2CCOCC2)cc1,"cell-free assay, competition with immobilised ligand",1 µM,remaining binding,100%
F[C@@H]1CCN(c2nccc(-c3cnn4ncccc34)n2)C1,binding,1 µM,remaining binding,79%
CCS(=O)(=O)c1cc2cc(C[C@](O)(CC(C)(C)c3ccc(F)cc3C(N)=O)C(F)(F)F)[nH]c2cn1,"cell-free assay, competition with immobilised ligand",1 µM,remaining binding,100%
Oc1cccc(-c2nc(N3CCOCC3)c3oc4ncccc4c3n2)c1,cell-free assay,0.5 µM,remaining signal,87.8%
O=C(Nc1cnn(-c2csc(C(=O)NC3COC3)c2)c1)Nc1ccccc1Cl,"enzyme activity, inhibitor",5 µM,remaining activity,99.1%
Cc1cc(NC(=O)c2cccc3cc(-c4cccc5[nH]nc(N)c45)ccc23)ccc1F,"enzyme activity, inhibitor",0.1 µM,activity vs control,102%
c1ccc(CNc2nc(N3CCOc4ccccc43)nc3c2CCCC3)cc1,"target engagement in cells, inhibitor, chemoproteomics",20 mM,inhibition,-26.1%
O=C(Nc1cccnn1)N1CCC(=Cc2cccc(Oc3ccc(C(F)(F)F)cn3)c2)CC1,"cell-free assay, competition with immobilised ligand",1 µM,remaining binding,100%
Cc1ccc(Nc2nccc(N(C)c3ccc4c(C)n(C)nc4c3)n2)cc1S(N)(=O)=O,"enzyme activity, inhibitor",10 µM,inhibition,85%
Nc1ncnc2occ(-c3ccc(NC(=O)Nc4cc(C(F)(F)F)ccc4F)cc3)c12,cell-free assay,20 µM,remaining signal,0.5%
CCN(CC)CCNC(=O)c1c(C)[nH]c(/C=C2\C(=O)Nc3ccc(F)cc32)c1C,"enzyme activity, inhibitor",10 µM,inhibition,62%
CC(C)(C)c1nc2c(s1)c1nc(N)ncc1c1ccc(NS(=O)(=O)c3c(F)cccc3F)c(F)c12,"enzyme activity, inhibitor, radiometric",1 µM,remaining activity,94%
CCCOc1ccc(OC)c(F)c1C(=O)c1ccc(C(=O)N[C@@H]2CNC[C@H]2NC(=O)c2ccc3[nH]ncc3c2)cc1,"enzyme activity, inhibitor",10 µM,remaining activity,85%
O=C(NCCCC1CCCCC1)c1ccc(CNC(=O)c2cnn(-c3ccccc3)c2C(F)(F)F)cc1,"cell-free assay, competition with immobilised ligand",0.1 µM,remaining binding,100%
Cc1ccc(C(=O)NCc2ccsc2)cc1C#Cc1cn(C(C)C)c2ncnc(N)c12,"enzyme activity, inhibitor",1 µM,activity vs control,45%
Cn1nc(C(=O)NCc2ccc(C(=O)O)cc2)cc1-c1ccc2[nH]ccc2c1,"cell-free assay, competition with immobilised ligand",0.1 µM,remaining binding,95%
COc1cc(Nc2c(C#N)cnc3cc(OCCCN4CCN(C)CC4)c(OC)cc23)c(Cl)cc1Cl,cell-free assay,0.5 µM,remaining signal,97.7%
